Yeast growth inh = chemicals that inhibit yeast BB579 growth in restrictive medium (lifespan-shortening candidates); inhibition, % at 10 µM; S. cerevisiae BB579 growth, OD615, 48 h; 140,000 tested, 0.51% active;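 active means inhibition above a set limit, 3 SD over the mean compound inhibition, cut at about 44% in these data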
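controls = amphotericin B 10 µg/mL, positive | assay system = DeaD yeast strain BB579 | schedule = 48 h compound exposure at 30 °C after 4 h preincubation | detection = OD615 turbidity measurement | medium = restrictive CSMM-D medium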
Yeast life ext = yeast lifespan extension | S. cerevisiae growth with nicotinamide, OD615; deaD strain in restrictive glucose medium | inhibition of the nicotinamide effect, % at 10 µM | 130,000 tested, 0.68% active;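 active means inhibition above a set limit, placed 3 SD over the median of all compounds, cut at about 26% in these data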;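 further: 0% = nicotinamide-treated wells and 100% = cells grown without nicotinamide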
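Assay system: DeaD-strain S. cerevisiae. Medium: CSMM-D glucose medium, restrictive. Reagent: nicotinamide, 1.5 mM, co-present with compound. Compound: 10 µM single point, 0.25% DMSO. Schedule: culture preincubation 4 h, compound exposure 48 h, both 30 °C. Detection: absorbance at 615 nm.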
Insulin prom up = MIN6 insulin promoter up-regulation; MIN6 insulin promoter-GFP reporter, high-content imaging; active compounds read high; z-score at 5 µM; 190,000 tested, 0.3% active; AID 1625;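 active means z-score above 3 at 5 µM with at least 500 cells counted in the well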
INS promoter inh = TRM-6 insulin promoter activity inhibition; inhibition, % at 2 µM; AID 1273; TRM-6 cells, insulin promoter-eGFP reporter, imaging; reporter expression induced with tamoxifen; 130,000 tested, 0.9% active;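 active means inhibition above the mean plus 3 SD, with well images judged a real hit on visual review, cut at about 60% in these data, passing the limit was not always enough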
RAM network inh = inhibitors of the yeast RAM network; 190,000 tested, 1.8% active; inhibition, % at 50 µM; S. cerevisiae dse1pr::URA3 reporter, 5-FOA growth OD615, 2 d; analog-sensitive cbk1-as2 kinase mutant strain;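 active means inhibition above a set limit, 3 SD over mean compound inhibition, cut at about 8.4% in these data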;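 further: 0% = DMSO-only wells with no growth and 100% = 10 µM 1-NA-PP1 full growth; inhibition rescues growth on 5-FOA so higher OD means more RAM inhibition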
Active calls of the source: *; i = inactive; . = no result given. This is a sample that favours compounds with a hit; in the whole collection about 3.1% have one here.

SMILES	Yeast growth inh	Yeast life ext	Insulin prom up	INS promoter inh	RAM network inh
CCN(c1ccccc1)S(=O)(=O)c1cc(C(=O)Nc2ccc(F)c(F)c2)ccc1F	-26	-2	-0.73	.	11*
Oc1ccc(COCc2ccccc2)c2cccnc12	99*	-16	.	.	1
O=C1c2ccccc2C(=O)N1CCCCSc1nnnn1-c1ccccc1	-42	-9	0.35	.	9.3*
O=c1cc(CSc2nnc(C3CC3)n2Cc2ccccc2)nc2sccn12	.	.	0.21	.	4
Cc1cccc(-c2noc(CN(C(=O)/C=C/c3ccccc3Cl)C(C)C)n2)c1	-53	3	.	-33	11*
COc1ccc(OC)c2c1sc(=NC(=O)c1cccc(N3C(=O)CCC3=O)c1)n2C	-12	-4	-0.25	.	2
Cc1conc1NC(c1cccs1)c1ccc2cccnc2c1O (configuration not stated)	62*	0	-0.22	.	0
O=c1[nH]c(-c2ccccc2Cl)nc2c1sc(=S)n2-c1ccccc1	.	.	0.24	.	3
O=C1OC(/C=C/c2ccc(Cl)cc2Cl)=NC/1=C\c1cccs1	-43	1	.	.	9.5*
COc1cc(/C=C2/C(=O)NN(c3cccc(C)c3)C2=O)cc([N+](=O)[O-])c1O	.	.	0.45	.	-1
O=C(Nc1ccc2nc(SCc3ccc(Cl)cc3)sc2c1)c1ccccc1C(=O)N1CCOCC1	-18	-12	-0.87	.	6
CN1C(=O)C(c2nnc(Nc3cccc4ccccc34)s2)C2CC1(C)Oc1ccccc12 (configuration not stated)	-48	-4	0.16	14	9.0*
COC(=O)c1cc(NC(=O)c2ccc(Cn3cc(Cl)cn3)o2)cc(C(=O)OC)c1	-7	5	-0.28	93*	2
COc1ccc(-c2nc3ccccc3[nH]2)cc1	-4	-14	-0.06	94*	1
COc1ccc(C(=O)NC2CCN(C(=S)Nc3cccc(C)c3C)CC2)cc1	-49	-2	.	16	8.6*
Clc1ccc2oc(-c3ccccn3)nc2c1	36	-8	3*	37	1
CCOC(=O)N/N=C/c1ccc(OCCSc2ccc(Cl)cc2)c(OC)c1	-20	10	-0.05	26	9.9*
Cc1c(O)c(S(=O)c2ccccc2)c(=O)n(-c2ccccc2)c1-c1ccccc1 (configuration not stated)	-42	61*	0.06	-15	4
CC1CCCCN1C(=S)Nc1ccc2nc3n(c(=O)c2c1)CCCCC3 (configuration not stated)	-52	56*	-0.18	-20	2
CC1=C(C(=O)Nc2cccc(C)c2C)C(c2cccs2)NC(=S)N1 (configuration not stated)	-11	-6	-0.42	56	2
O=S(=O)(c1ccccc1)c1cccc(S(=O)(=O)N2CCCCC2)c1	-65	-9	3	.	0
CC1CCN(c2c(NCC3CCC(C(=O)NCCC4=CCCCC4)CC3)c(=O)c2=O)CC1 (configuration not stated)	.	.	1.5	.	.
CCCn1nnc(NC(=O)c2ccc(-c3cccc(Cl)c3)o2)n1	-16	-29	-0.03	-11	-1
Cc1cc(C)nc(SC2=CS(=O)(=O)c3ccccc32)n1	-7	-9	.	6	1
COc1ccc(CNC(=O)CSc2ncn[nH]2)cc1	6	-9	.	-76	-1
SMILES	Yeast growth inh	Yeast life ext	Insulin prom up	INS promoter inh	RAM network inh
COc1ccc(-c2cc(=O)n(-c3nc4ccccc4[nH]3)[nH]2)cc1	96*	-25	0.39	60	1
Cn1c(OCc2cccnc2)nc2c1c(=O)n(Cc1ccc(F)cc1)c(=O)n2C	.	.	-0.14	.	.
Cc1ccc(C(C2=C(O)CC(C)(C)CC2=O)C2C(=O)CC(C)(C)CC2=O)s1 (configuration not stated)	12	25	0.63	.	-1
COc1cccc(/C=N/n2nnnc2N)c1O	.	.	0.12	.	.
CC(C)NC(=S)NCc1cccs1	.	.	-0.57	.	1
CC(/C=C/c1ccc(Cl)o1)=C\C(=O)O	.	.	0.28	-92	.
Oc1c(Br)cc(Br)cc1C=Nc1ccc2c(c1)OCO2	97*	9	-0.09	-3	-1
O=C(/C=C/c1ccc(N2CCC(c3ccccc3)=N2)cc1)c1ccccc1	.	.	.	-456	11*
CN(Cc1cccnc1)C(=O)CNC(=O)c1ccc(Cl)cc1Cl	.	.	0.32	.	0
Cc1cccc(C)c1NC(=O)C(c1ccccc1)N1CCC1=O (configuration not stated)	23	3	-0.27	.	-1
O=C(c1cc(COc2c(F)cccc2F)on1)N1CCC(c2ccccc2Cl)C1 (configuration not stated)	.	.	0.08	.	8.4*
Cc1ccc(S(=O)(=O)N2CCCC2C(=O)OCc2ccco2)cc1 (configuration not stated)	-24	-22	1.7	i	3
COc1cc([N+](=O)[O-])ccc1NC(=O)CCCOc1cc(C)ccc1C	-23	-1	0.55	.	9.9*
CCCCCCNC(=O)c1c(O)c2cccc3c2n(c1=O)CCC3	-55	24	0.44	.	1
CCC(=Nc1ccc(N)cc1)C1=C(O)C(C(=O)OC)C(C)(C)CC1=O (configuration not stated)	-8	30*	0.92	.	3
CCOC(=O)c1cnc(SC2CC(=O)N(c3cccc(OC)c3)C2=O)nc1N (configuration not stated)	-18	3	0.28	.	10*
CCOc1cc(C)c(C(C)C)cc1S(=O)(=O)n1ccc(C)n1	-10	5	-0.98	82*	0
N#Cc1cc2c(nc1SCc1ccccc1)CCCCC2	-42	-16	-0.43	-13	1
CC(N=Cc1cccc(O)c1O)c1ccccc1 (configuration not stated)	96*	-10	-0.44	-70	-1
O=C(CCCCO)CCCCCCCC[C@H]1N[C@H](CO)[C@H](O)[C@@H]1O[C@@H]1O[C@H](CO)[C@@H](O)[C@H](O)[C@H]1O	-51	1	-0.18	-15	0
COc1ccc(C)cc1-n1nnnc1SC/C(O)=C(\C#N)c1nc2ccccc2[nH]1	-4	-2	0.52	50	9.1*
CCOc1ccc2nc(NCCO)[nH]c2c1	-34	-11	0.48	.	0
O=C(c1ccc(Cl)c(Cl)c1)N1CCC(=O)N(C(COCc2cccc(C(F)(F)F)c2)Cc2ccccc2)CC1 (configuration not stated)	-39	7	-0.79	-24	9.0*
NS(=O)(=O)c1cccc(NC(=O)CCSc2ccccc2Cl)c1	2	1	-0.07	-27	1
Cn1nc(C(=O)Nc2ccc(S(=O)(=O)N3CCOCC3)cc2)c2ccccc2c1=O	.	.	-0.14	.	4
SMILES	Yeast growth inh	Yeast life ext	Insulin prom up	INS promoter inh	RAM network inh
C=CCn1c(=O)c2c3c(sc2n2c(Nc4ccc(C(=O)OCC)cc4)nnc12)CCCC3	-84	5	.	14	8.5*
O=C(N/N=C1\CCCc2c1[nH]c1ccc([N+](=O)[O-])cc21)c1ccncc1	-17	5	-0.25	.	8.4*
C/C(=N\N=C1/NC(=O)C(C)S1)c1ccco1 (configuration not stated)	.	.	-0.19	21	2
O=C(Nc1nnc(C2CC2)s1)c1n[nH]c(=O)c2ccccc12	.	.	-0.01	.	.
COc1ccc(N2C(=O)N(Cc3cccc(F)c3)c3ccccc3S2(=O)=O)cc1	.	.	-0.49	-64	8.8*
Cc1onc(-c2c(Cl)cccc2Cl)c1C(=O)Nc1ccc(N2CCOCC2)cc1	.	.	-0.19	.	.
Cc1cc(NS(=O)(=O)c2ccc(NC(=O)C(C)Oc3ccc4c(C)cc(=O)oc4c3)cc2)no1 (configuration not stated)	-40	17	-0.29	62	10*
Cc1ccc(S(=O)(=O)N(C)C)cc1NC(=S)NCc1ccco1	.	.	.	18	1
CC(OC(=O)Cc1ccc(Cl)cc1)C(=O)NCCC1=CCCCC1 (configuration not stated)	-1	5	0	0	9.0*

Bioassay records from PubChem BioAssay.
